Experimental data from PMC11421684 (Food and chemical toxicology : an international journal …, 2014).
Where two headings read alike, the source gives them in different places.

How the values were obtained:
[1] = test system: pregnant rats; assay: Reproductive indices at necropsy; format: in vivo, rat; settings: dams
How it was run: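 Time-pregnant rats were gavaged daily for 10 days from GD10 with 1% CMC-Na or 1000 mg/kg BW/day test compound. At necropsy the gravid uterus was removed whole and weighed, and corpora lutea, implants, and early and late deaths were recorded. Groups were compared against both control and the other triazine group.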

[2] = test system: ABCB1; settings: MDCK cells; ref Partanen et al. (2012); cited from earlier work
[3] = Formalin, ethanol and freezing effects on renal crystals; design: species or system rat
How it was run: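 Fresh kidney wet-mounts with crystal rank 4–5 were flooded with 10% neutral buffered formalin and photographed repeatedly. Times were 0, 1, 2, 3 and 24 h for melamine-exposed kidney and 0, 10, 20, 30 min and 1 h for cyanuric acid-exposed kidney. Sections in 100% ethanol were checked daily for up to 6 days. Frozen tissue, either freeze–thawed or held at −70 °C, was cut into 6 μm cryosections, unstained or unfixed H&E.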

[4] = oral, female rats; ref Jacob et al., 2012; cited from earlier work
[5] = Weight gains, feed and water consumption of gavaged rats; format: in vivo, rat
How it was run: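 Rats were housed singly at 18–26 °C, 40–70% RH and 12 h light/dark, with feed and water ad libitum. They were gavaged for 10 days from GD10 with vehicle (1% CMC-Na) or 1000 mg/kg BW/day test compound. Fluid intake was measured every 3 days and feed every 7 days. For dams, adjusted gain = GD20 body weight minus gravid uterus weight and GD10 weight.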

[6] = Serum chemistry, renal function; format: in vivo, rat; settings: for Blood urea nitrogen (mean ± SEM) / Creatinine (mean ± SEM) / Uric acid (mean ± SEM): serum
How it was run: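 Serum was taken from pregnant and non-pregnant rats after 10 days of gavage with vehicle or 1000 mg/kg BW/day test compound. Samples were brought to room temperature. BUN, creatinine and uric acid were measured on a benchtop veterinary chemistry analyser. Results were compared with control and the other treated group.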

[7] = pregnant rats, ref Jingbin et al. (2010), cited from earlier work
[8] = Serum triazine analysis by LC-MS/MS; format: in vivo; settings: pregnant female rats, individual rat; label = dose group; LOD 0.4 μg/mL
How it was run: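 Serum was collected from each rat after 10 daily gavages of 1000 mg/kg BW/day test compound or vehicle. Melamine and cyanuric acid were quantified by a previously published LC-MS/MS method, validated with pre-spiked serum samples at several fortification levels. Natural-log serum concentrations were compared between pregnant and non-pregnant rats by two-sided t-test (p ≤ 0.05).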

[9] = test system: kidney; assay: Kidney wet-mount analysis for renal crystals; format: in vivo, rat
How it was run: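 After 10 days of gavage at 1000 mg/kg BW/day, a thin fresh renal slice spanning cortex and medulla was weighed. It was compressed between two slides with a coverslip and examined fresh by light microscopy. Crystals were ranked on a subjective 0–5 scale; some views used polarised light.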

[10] = test system: pregnant rats; settings: F344 rats, MEL in feed; ref Melnick et al. (1984); cited from earlier work
[11] = test system: ABCG2; settings: MDCK cells; ref Partanen et al. (2012); cited from earlier work
[12] = Body weight and organ weights standardized to body weight; format: in vivo, rat; settings: 1000 mg/kg BW/day; for Paired kidney weight standardized to body weight (% ± SEM): group mean
[13] = Amniotic fluid triazine analysis by LC-MS/MS; format: in vivo, rat; settings: pregnant female rats, pooled by dam; label = dose group; LOD 0.4 μg/mL
How it was run: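 Amniotic fluid came from GD20 dams gavaged for 10 days with vehicle or 1000 mg/kg BW/day test compound. Melamine and cyanuric acid were measured by a previously published LC-MS/MS method, validated with pre-spiked amniotic fluid. Serum-to-amniotic fluid Pearson correlations were run only on rats with both samples (p ≤ 0.05).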

[14] = test system: kidney and bladder; assay: Histopathology of kidney and bladder; format: in vivo, rat
[15] = test system: fetuses; assay: Fetal data; format: in vivo, rat; settings: dams, 1000 mg/kg BW/day, GD20
How it was run: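 Dams were dosed by gavage (1000 mg/kg BW/day or 1% CMC-Na vehicle) for 10 days from GD10. At GD20 necropsy, the gravid uterus was removed whole and weighed. Each viable fetus was recorded for uterine position, sex, weight, crown-rump length and external abnormalities. Runts were defined as below 70% of the control litter average weight by gender.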

[16] = test system: ABCC2; settings: MDCK cells; ref Partanen et al. (2012); cited from earlier work
[17] = test system: rats; assay: Clinical observations and survival; format: in vivo, rat; settings: 1000 mg/kg BW/day
How it was run: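 Female rats, time-pregnant or non-pregnant, were weight-stratified and randomised from GD10. They were gavaged each morning for 10 days with 1% CMC-Na vehicle or 1000 mg/kg BW/day test compound at 1 mL/100 g (n = 11/group; pregnant high-triazine group n = 13). Observations were made at least twice on day 1, then at least daily, covering skin, fur, eyes, mucosa, autonomic/CNS signs and behaviour. Animals removed early were counted as deaths.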

[18] = 1000 mg/kg BW/day, necropsy GD20
[19] = not pregnant rats, 1000 mg/kg BW/day
[20] = pregnant rats, 1000 mg/kg BW/day
[21] = kidney, H&E, pregnant and non-pregnant

SMILES: Nc1nc(N)nc(N)n1 [MEL, melamine]
- No. corpea lutea (mean ± SEM) ([1]; 1000 mg/kg BW/day gavage GD10-20, necropsy GD20): 15.1 ± 0.4
- Early and late deaths (mean% of implants ± SEM) [1, 18]: 60.3 ± 14.2^^ % of implants
- Early deaths (mean% of implants ± SEM) [1, 18]: 28.8 ± 12.5^@ % of implants
- Implant efficiency (mean% ± SEM) [1, 18]: 88.0 ± 3.6%
- Late deaths (mean% of implants ± SEM) [1, 18]: 31.6 ± 13.1 % of implants
- No. fetuses alive (mean ± SEM) [1, 18]: 5.5 ± 2.0
- No. implants (mean ± SEM) [1, 18]: 13.3 ± 0.6
- Percent alive both genders (mean% ± SEM) [1, 18]: 39.7 ± 14.2%
- Percent live females (mean% ± SEM) [1, 18]: 40.7 ± 3.8%
- Substrate for ABC transporter ABCB1 [2]: not a substrate
- Stability of crystals to freeze–thaw cycles ([3]; frozen kidney tissue, CYA stable if held at −70 °C): able to withstand freeze–thaw cycles
- Period over which crystals progressively dissolve in 100% ethanol ([3]; kidney wet-mount sections): 6 days
- Time within which crystal presence was greatly reduced in formalin ([3]; kidney wet-mount sections): ≤ 2 h
- Area under the curve (AUC) [4]: 1992 ng·h/mL
- Half-life [4]: 1.92 h
- Total feed consumption (g ± SEM) [5, 19]: 112.3 ± 9.2^^ g
- Total water consumption (g ± SEM) [5, 19]: 295.1 ± 21.9 g
- Total bw gain (g ± SEM) ([5]; not pregnant rats, 1000 mg/kg BW/day gavage 10 days, brackets indicate negative): (9.1) ± 6.5^^ g
- Total feed consumption (g ± SEM) [5, 20]: 122.2 ± 11.0^^ g
- Total water consumption (g ± SEM) [5, 20]: 391.8 ± 43.6 g
- Total bw gain (g ± SEM) ([5]; pregnant rats, 1000 mg/kg BW/day gavage GD10-20): 5.7 ± 14.9^^ g
- Adjusted weight gain (g ± SEM) ([5]; pregnant rats, GD20 body weight minus gravid uterus weight and GD10 weight, brackets indicate negative, 1000 mg/kg BW/day): (32.0) ± 14.6^^ g
- Effect on uric acid serum levels versus control rats ([6]; 1000 mg/kg BW/day): did not appear to have an effect
- Blood urea nitrogen (mean ± SEM) [6, 19]: 62.45 ± 17.32^^ mg/dL
- Creatinine (mean ± SEM) [6, 19]: 1.28 ± 0.27^^ mg/dL
- Uric acid (mean ± SEM) [6, 19]: 4.18 ± 0.29 mg/dL
- Mean creatinine of all treated rats ([6]; pregnant and non-pregnant pooled): 1.4 mg/dL
- Mean BUN of all treated rats ([6]; pregnant and non-pregnant pooled, all but one had crystals): 69 mg/dL
- BUN and creatinine levels, elevation over control and CYA group levels ([6]; pregnant and non-pregnant rats): 2–4 times
- Blood urea nitrogen (mean ± SEM) [6, 20]: 78.25 ± 18.41^^ mg/dL
- Creatinine (mean ± SEM) [6, 20]: 1.45 ± 0.22^^ mg/dL
- Uric acid (mean ± SEM) [6, 20]: 3.45 ± 0.12 mg/dL
- Detection of melamine in amniotic fluid ([7]; 40 mg/kg BW GD13 to GD20): did not detect
- Detection of melamine in amniotic fluid ([7]; 400 mg/kg BW): detected
- Amniotic fluid concentration as percent of maternal serum [7]: approximately 17%
- CYA concentration, Serum [8]: <LOD
- Number of rats with non-pigmented pyramidal uroliths adjacent to the papilla ([9]; 1000 mg/kg BW/day): 4
- Treated rats that developed renal crystals (percent) ([9]; pregnant and non-pregnant combined, MEL n = 24, CYA n = 22, wet-mount): 96%
- Number of treated rats that developed renal crystals ([9]; pregnant and non-pregnant combined, MEL of 24, CYA of 22, wet-mount): 23
- Microscopically-observed pathology in the ovaries or uteri [10]: did not report any microscopically-observed pathology
- Substrate for ABC transporter ABCG2 [11]: not a substrate
- GD20 Body weight (g ± SEM) ([12]; not pregnant rats): 211.3 ± 6.3 g
- Heart weight standardized to body weight (% ± SEM) ([12]; not pregnant rats): 0.43 ± 0.02 %
- Left kidney weight standardized to body weight (% ± SEM) ([12]; not pregnant rats): 0.65 ± 0.06%
- Liver weight standardized to body weight (% ± SEM) ([12]; not pregnant rats): 3.70 ± 0.14%
- Right kidney weight standardized to body weight (% ± SEM) ([12]; not pregnant rats): 0.68 ± 0.08^^ %
- Spleen weight standardized to body weight (% ± SEM) ([12]; not pregnant rats): 0.26 ± 0.02%
- Paired kidney weight standardized to body weight (% ± SEM) ([12]; not pregnant rats): 1.33 ± 0.13^^ %
- GD20 Body weight (g ± SEM) ([12]; pregnant rats): 247.6 ± 11.5 g
- Heart weight standardized to body weight (% ± SEM) ([12]; pregnant rats): 0.37 ± 0.03^^ %
- Left kidney weight standardized to body weight (% ± SEM) ([12]; pregnant rats): 0.52 ± 0.05%
- Liver weight standardized to body weight (% ± SEM) ([12]; pregnant rats): 3.64 ± 0.08%
- Right kidney weight standardized to body weight (% ± SEM) ([12]; pregnant rats): 0.56 ± 0.05^^ %
- Spleen weight standardized to body weight (% ± SEM) ([12]; pregnant rats): 0.16 ± 0.03%
- Paired kidney weight standardized to body weight (% ± SEM) ([12]; pregnant rats): 1.09 ± 0.10^^ %
- CYA concentration, Amniotic Fluid [13]: <LOD
- Number of rats with epithelial necrosis in the bladder ([14]; MEL: pregnant rats, minimal to marked, CYA: 1 pregnant, 2 non-pregnant, mild): 3
- Rats with tubular dilation [14, 21]: 92%
- Rats with tubular necrosis [14, 21]: 100%
- Average crown rump length (mean cm ± SEM) [15]: 3.62 ± 0.23^^ cm
- Average fetal body weight (g ± SEM) [15]: 2.85 ± 0.48^^ g
- Litter size (mean ± SEM) [15]: 5.5 ± 2.0^^
- Substrate for ABC transporter ABCC2 [16]: not a substrate
- Animals removed from the study early ([17]; non-pregnant rats (n = 11)): 1
- Maternal health during 10 day dosing period ([17]; pregnant and non-pregnant rats): lost condition
- Animals removed from the study early ([17]; pregnant rats (n = 13)): 7
